Source: EPA's CvTdb concentration-time database

Legend:
Rat [1] = assay: concentration in kidney after dosing; settings: 0.5 h; dosed: Fluorotelomer alcohol 8+2; 80 mg/kg; oral; Female; Harlan Sprague Dawley
Rat [2] = assay: concentration in brain after dosing; settings: 3 h; dosed: Fluorotelomer alcohol 8+2; 80 mg/kg; oral; Female; Harlan Sprague Dawley
Rat [3] = assay: concentration in liver after dosing; settings: 0.5 h; dosed: Fluorotelomer alcohol 8+2; 80 mg/kg; oral; Female; Harlan Sprague Dawley
Rat [4] = assay: concentration in kidney after dosing; settings: 6 h; dosed: Fluorotelomer alcohol 8+2; 80 mg/kg; oral; Female; Harlan Sprague Dawley
Rat [5] = assay: concentration in plasma after dosing; settings: 0.5 h; dosed: Primidone; 130 mg/kg; oral; Female; F344
Rat [6] = assay: concentration in kidney after dosing; settings: 864 h; dosed: Perfluorodecanoic acid; 10 mg/kg; oral; Female; Harlan Sprague Dawley
Rat [7] = assay: concentration in plasma after dosing; settings: dosed: Perfluorodecanoic acid, 2 mg/kg, iv, Male, F344
Rat [8] = assay: concentration in plasma after dosing; settings: dosed: Perfluorodecanoic acid, 2 mg/kg, iv, Male, F344; remark: listed apart in the source
Rat [9] = assay: concentration in thymus after dosing; settings: 20 min; dosed: Bis 2-Chloroethoxy Methane; 20 mg/kg; iv; Female; F344
Rat [10] = assay: concentration in liver after dosing; settings: 40 min; dosed: Bis 2-Chloroethoxy Methane; 20 mg/kg; iv; Female; F344
Rat [11] = assay: concentration in heart after dosing; settings: 5 h; dosed: Bis 2-Chloroethoxy Methane; 20 mg/kg; iv; Female; F344
Rat [12] = assay: concentration in plasma after dosing; settings: dosed: Bis 2-Chloroethoxy Methane, 40 mg/kg, iv, Male, Harlan Sprague Dawley
Rat [13] = assay: concentration in thymus after dosing; settings: 5 h; dosed: Bis 2-Chloroethoxy Methane; 20 mg/kg; iv; Female; F344
Rat [14] = assay: concentration in heart after dosing; settings: 2 h; dosed: Bis 2-Chloroethoxy Methane; 20 mg/kg; iv; Female; F344
Rat [15] = assay: concentration in plasma after dosing; settings: 2 h; dosed: dichloroacetic acid; 60 mg/kg; iv; Female; Harlan Sprague-Dawley
Rat [16] = assay: concentration in plasma after dosing; settings: 0.25 h; dosed: dichloroacetic acid; 10 mg/kg; oral; Male; Harlan Sprague Dawley
Rat [17] = assay: concentration in plasma after dosing; settings: 40 min; dosed: dichloroacetic acid; 100 mg/kg; oral; Male; F344
human [18] = assay: concentration in plasma after dosing; negative times count back from the end of exposure; settings: dosed: trichloroethylene, 100 ppm, inhalation, duration: 4 hr, person
Procedure, shortened: (§1)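 Points were largely digitised from plot screenshots with WebPlotDigitizer or otherwise copied from tables, and they remain in the units each source reported. They come from published in vivo toxicokinetic studies and two structured collections. Sampling and analytical methods follow each source and were often not reported.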

Rat [19] = assay: concentration in plasma after dosing; settings: 5 min; dosed: Wyeth-14643; 2.0 mg/kg; oral; Male; Sprague-Dawley
Rat [20] = assay: concentration in plasma after dosing; settings: 4 h; dosed: Wyeth-14643; 5.0 mg/kg; oral; Male; Sprague-Dawley
Rat [21] = assay: concentration in plasma after dosing; settings: 1 h; dosed: Wyeth-14643; 5.0 mg/kg; oral; Male; Sprague-Dawley
Rat [22] = assay: concentration in plasma after dosing; settings: 3 h; dosed: Thiodiglycolic Acid; 20 mg/kg; iv; Female; Harlan Sprague Dawley
Rat [23] = assay: concentration in plasma after dosing; settings: 20 min; dosed: Thiodiglycolic Acid; 20 mg/kg; iv; Female; Harlan Sprague Dawley
Rat [24] = assay: concentration in liver after dosing; settings: 10 min; dosed: Thiodiglycolic Acid; 20 mg/kg; iv; Male; F344
Rat [25] = assay: concentration in heart after dosing; settings: 8 h; dosed: Thiodiglycolic Acid; 20 mg/kg; iv; Female; Harlan Sprague Dawley
Rat [26] = assay: concentration in liver after dosing; settings: 8 h; dosed: Thiodiglycolic Acid; 20 mg/kg; iv; Female; Harlan Sprague Dawley
Rat [27] = assay: concentration in liver after dosing; settings: 2 h; dosed: Thiodiglycolic Acid; 20 mg/kg; iv; Female; Harlan Sprague Dawley
Rat [28] = assay: concentration in plasma after dosing; settings: 15 h; dosed: Di-n-butyl phthalate; 100 mg/kg; oral; Male; Sprague-Dawley
Rat [29] = assay: concentration in plasma after dosing; settings: 20 h; dosed: Di-n-butyl phthalate; 100 mg/kg; oral; Male; Sprague-Dawley
Rat [30] = assay: concentration in plasma after dosing; settings: 2 h; dosed: Di-n-butyl phthalate; 50 mg/kg; oral; Male; Sprague-Dawley
Rat [31] = assay: concentration in plasma after dosing; settings: 1 h; dosed: Di-n-butyl phthalate; 100 mg/kg; oral; Male; Sprague-Dawley
human [32] = assay: concentration in blood after dosing; settings: dosed: trichloroethylene, 100 ppm, inhalation, duration: 6 hr, person
Procedure, shortened: as §1

OCCC(F)(F)C(F)(F)C(F)(F)C(F)(F)C(F)(F)C(F)(F)C(F)(F)C(F)(F)F [Fluorotelomer alcohol 8+2]
Settings	concentration in brain [ng/g]	concentration in kidney [ng/g]	concentration in liver [ng/g]
Rat [1]	–	3400	–
Rat [2]	7770	–	–
Rat [3]	–	–	4040
Rat [4]	–	834	–

CCC1(c2ccccc2)C(=O)NC(=O)NC1=O [Phenobarbital]
Settings	concentration in plasma [ng/mL]
Rat [5]	1140

O=C(O)C(F)(F)C(F)(F)C(F)(F)C(F)(F)C(F)(F)C(F)(F)C(F)(F)C(F)(F)C(F)(F)F [Perfluorodecanoic acid]
Settings	concentration in kidney [ng/g]
Rat [6]	18600

concentration in plasma [ng/mL]
Settings	1 h	12 h	528 h	1200 h	3360 h
Rat [7]	6390	–	2520	–	267
Rat [8]	–	4320	–	1720	–

ClCCOCOCCCl [Bis 2-Chloroethoxy Methane]
Settings	concentration in heart [ng/g]	concentration in liver [ng/g]	concentration in thymus [ng/g]
Rat [9]	–	–	26100
Rat [10]	–	636	–
Rat [11]	33	–	–
Rat [13]	–	–	79.1
Rat [14]	401	–	–

Rat [12]
Settings	concentration in plasma [ng/mL]
6.667 h	25.4
20 min	8380

O=C(O)C(Cl)Cl [dichloroacetic acid]
Settings	concentration in plasma [ng/mL]
Rat [15]	1170
Rat [16]	908
Rat [17]	39400

human [18]
Settings	concentration in plasma [ng/mL]
0 h	6
0.25 h	9
0.5 h	13
1 h	12
2 h	11
4 h	5
8 h	5
12 h	4
14 h	4
18 h	5
41 h	6
65 h	4

human [18], during exposure
Settings	concentration in plasma [ng/mL]
-3.48 h	80
-3 h	8
-2 h	7
-1 h	7

Cc1cccc(Nc2cc(Cl)nc(SCC(=O)O)n2)c1C
Settings	concentration in plasma [ng/mL]
Rat [19]	405
Rat [20]	955
Rat [21]	4730

O=C(O)CSCC(=O)O [Thiodiglycolic Acid]
Settings	concentration in heart [ng/g]	concentration in liver [ng/g]	concentration in plasma [ng/mL]
Rat [22]	–	–	676
Rat [23]	–	–	16300
Rat [24]	–	155000	–
Rat [25]	376	–	–
Rat [26]	–	737	–
Rat [27]	–	25500	–

CCCCOC(=O)c1ccccc1C(=O)O [Mono-n-butyl phthalate]
Settings	concentration in plasma [ng/mL]
Rat [28]	1250
Rat [29]	414
Rat [30]	3690
Rat [31]	27100

O=C(O)C(Cl)(Cl)Cl [trichloroacetic acid]
human [32]
Settings	concentration in blood [ng/mL]
0 h	11900
18 h	32600
24 h	50300
42 h	32200
48 h	51100
66 h	51000
72 h	55100
90 h	49000
96 h	64900
160 h	28900
